TDP2 inh = TDP2 (human) inhibition, absorbance primary screen; O95551; recombinant TDP2, T5PNP hydrolysis, p-nitrophenol absorbance 415 nm; inhibition, % at 12.8 µM; 0.34% of 370,000 active; AID 720702;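 active = inhibition above the mean of all tested compounds plus 3 SD, set per campaign, cut at about 25% in these data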;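 also: 0% = DMSO with enzyme and 100% = buffer with substrate but no TDP2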
Target sequence (O95551 whole entry, looked up): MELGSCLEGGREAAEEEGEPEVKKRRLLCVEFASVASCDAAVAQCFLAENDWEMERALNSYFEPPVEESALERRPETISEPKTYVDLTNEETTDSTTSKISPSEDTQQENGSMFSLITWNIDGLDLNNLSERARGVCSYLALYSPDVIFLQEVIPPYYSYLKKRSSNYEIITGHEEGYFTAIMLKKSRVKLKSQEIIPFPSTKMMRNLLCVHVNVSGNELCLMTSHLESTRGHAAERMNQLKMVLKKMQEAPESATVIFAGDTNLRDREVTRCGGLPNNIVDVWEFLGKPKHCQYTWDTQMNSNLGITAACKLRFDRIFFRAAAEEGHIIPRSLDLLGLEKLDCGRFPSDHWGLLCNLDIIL
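Read-out basis: percent inhibition. System: recombinant human TDP2. Buffer or medium: Mg2+-containing Tris-HCl buffer, pH 7.5. Repeats: single replicate. Timing: reaction 2 h, 37 °C. Benchmarks: high control without enzyme, low control DMSO plus TDP2. Probe or stimulus: 5 mM T5PNP. Doses: 12.8 µM only. Measured by: epi absorbance of p-nitrophenol freed from T5PNP by hydrolysis.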
PAD4 FP inh = blocks human protein arginine deiminase 4; Q9UM07; recombinant PAD4, RCA probe fluorescence polarization; inhibition, % at 6.36 µM; 0.41% of 330,000 active; AID 485272;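 active = percent inhibition above a cutoff equal to the mean of all tested compounds plus 3 SD, cut at about 15% in these data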;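 also: 0% = PAD4 with RCA probe and DMSO and 100% = probe without PAD4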
GSTO1 counter = blocks human GSTO1 in RBBP9 counter-screen | recombinant GSTO1, activity-based probe fluorescence polarization | inhibition, % at 5.96 µM | 1.1% of 300,000 active | AID 1974;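 active = inhibition above the campaign mean inhibition plus 3 SD, cut at about 35% in these data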;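 also: 0% = GSTO1-1 with DMSO and 100% = wells lacking GSTO1-1 enzyme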
Target sequence (P78417 whole entry, looked up): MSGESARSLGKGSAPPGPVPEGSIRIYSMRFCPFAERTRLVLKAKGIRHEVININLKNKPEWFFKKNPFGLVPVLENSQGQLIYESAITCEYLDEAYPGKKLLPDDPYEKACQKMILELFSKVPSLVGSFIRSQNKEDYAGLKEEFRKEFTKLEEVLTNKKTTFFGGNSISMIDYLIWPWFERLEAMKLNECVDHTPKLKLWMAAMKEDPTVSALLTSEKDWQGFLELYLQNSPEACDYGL
Fh CTSL1 inh = cathepsin L1 inhibition, PFM18AAP counter-screen | inhibition, % at 5.96 µM | 0.49% of 300,000 active | AID 1906 | recombinant F. hepatica cathepsin L1, Z-Leu-Arg-MCA fluorescence;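 active = inhibition above the mean of all tested compounds plus 3 SD, set per screening campaign, cut at about 17% in these data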;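 also: 0% = plate median of test compound wells and 100% = 1 µM Z-Phe-Ala-diazomethylketone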
* hit, by the source's call; x = no result given. Sampled rows, rich in hits. Any-hit rate of the full collection: about 1.4%.

SMILES	TDP2 inh	PAD4 FP inh	GSTO1 counter	Fh CTSL1 inh
Cc1nc(N2CCN(C(=O)COc3ccccc3C)CC2)c2c3c(sc2n1)CCCC3	6	x	x	x
COC(=O)C1CN(Cc2cn(CCOC(C)=O)nn2)CCS(=O)(=O)N1Cc1ccc(OC)cc1 (stereo unspecified)	-5	x	x	x
COC(=O)/C(C(C)=O)=C(\C=C\N(C)C)N(C)C	-5	0	3	0
O=C(CSc1nnc(-c2ccncc2)n1-c1ccccc1)Nc1cccc2ccccc12	-2	x	x	x
C=CCN1C(=O)[C@@H](CC(=O)NCCc2ccccc2OC)[C@]2(C(=O)OC)CCCCC=C12	-2	x	x	x
CCCCCN1CCCCC(NC(=O)c2ccc(F)c(F)c2)C1=O (stereo unspecified)	5	x	x	x
CC(C)C(NS(=O)(=O)c1cccs1)C(=O)NCCN1CCN(c2ccccc2)CC1 (stereo unspecified)	x	1	0	48*
CC(C)Oc1ccc(Br)cc1/C=N\NC(N)=S	10	0	-5	47*
Cc1ccc(NC(=O)C[n+]2ccn(C3=C([O-])c4ccccc4C3=O)c2)cc1	8	1	-1	6
Cc1ccc(C2=N/C(=C\c3c(C)nn(-c4ccccc4)c3N3CCCC3)C(=O)O2)cc1	-10	0	5	55*
CC(C)NC(=O)OC[C@@H]1CSCCS(=O)(=O)N1	1	x	x	x
CC1=NN(C(N)=S)C(=O)C1N=Nc1ccccc1C(=O)O (stereo unspecified)	-7	-2	4	3
CCN(CC)CCN(C(=O)CCS(=O)(=O)c1ccccc1)c1nc2cc3c(cc2s1)OCO3	-6	-2	0	76*
COc1ccc(C(C(=O)N(C)C2CCCC2)N(Cc2ccc(F)cc2)C(=O)c2csc3ccc(Cl)cc23)cc1OC (stereo unspecified)	6	x	x	x
CC(C)(C)c1ccc(C2C(C#N)=C(N)Oc3n[nH]c(-c4cccnc4)c32)cc1 (stereo unspecified)	36*	-13	-8	-5
O=C(CC(c1ccco1)C1CCCCC1=O)c1ccco1 (stereo unspecified)	8	-4	11	64*
CC1(c2nnnn2-c2ccc3ccccc3c2)CSCC(=O)N1C1CC1 (stereo unspecified)	6	x	x	x
CC(=O)N1CCN(c2ccc(NCc3ccc(C)cc3)cc2)CC1	9	3	5	1
CN(C)CCN(C(=O)CCS(=O)(=O)c1ccccc1)c1nc2cc3c(cc2s1)OCO3	14	5	1	2
CCOC(=O)CN(C#N)c1nc(N(C)C)nc(N(C)C)n1	11	-2	2	54*
Cc1c(NC(=O)C(C)OC(=O)c2sc3ccccc3c2Cl)c(=O)n(-c2ccccc2)n1C (stereo unspecified)	9	2	-2	-4
CCOc1ccc(-n2c(SCC(=O)Nc3ccc(S(=O)(=O)Nc4cc(C)nc(C)n4)cc3)nnc2-c2cccc(C)c2)cc1	-3	x	x	x
CCc1nc(SCC(=O)Nc2nnc(CC)s2)c2c(C)c(C)sc2n1	9	-2	35*	5
C=C(C)Cc1c(C)nc(-c2ccccc2)[nH]c1=O	2	1	-4	26*
CCOC(=O)C1=C(C)OC(N)=C(C#N)C1c1cc(OC)c2c(c1)OCO2 (stereo unspecified)	4	6	10	1
SMILES	TDP2 inh	PAD4 FP inh	GSTO1 counter	Fh CTSL1 inh
CCOC(=O)[C@@]12CCC3=C1N(CCC3)C(=O)[C@H](CC(=O)NCC13CC4CC(CC(C4)C1)C3)C2	3	x	x	x
COc1cc(C(c2oc(CO)cc(=O)c2O)c2oc(CO)cc(=O)c2O)cc(OC)c1OC	-10	3	3	51*
CCCCNC(=S)N(CCN(CC)CC)Cc1cc2cc3c(cc2[nH]c1=O)OCCO3	-3	12	0	18*
Cc1ccc(Oc2ccc(OCC(=O)NC(CC(C)C)C(=O)O)cc2)cc1 (stereo unspecified)	13	-2	38*	5
CC(C)(C=O)C1=CC(=O)c2ccccc2C1=O	24	-8	49*	-2
Cc1cc(NC(=O)CN(C)CCOc2ccccc2)ccc1Br	3	1	-1	-2
C=CCN(C(=O)[C@@H](C1CC1)[C@@H](O)c1ccc2ccccc2c1)c1ccccc1	-8	x	x	x
CC(C)CC(C(=O)Nn1cnnc1)N1C(=O)c2ccccc2C1=O (stereo unspecified)	-13	1	6	23*
COCCCNC(=O)C[C@@H]1C(=O)N2CCCC3=C2[C@@]1(C(=O)OC)CCCC3	0	x	x	x
COc1ccccc1NC(=O)CSc1nc(N)c(-c2ccccc2)c(=O)[nH]1	-5	-6	-4	-5
COc1ccc(-c2noc(CNS(=O)(=O)c3ccc(NC(C)=O)cc3)n2)cc1	6	0	37*	-3
CN(C1=C(NC(=O)c2ccc(Cl)cc2)C(=O)c2ccccc2C1=O)c1ccccc1	-1	-1	43*	-1
O=C1CSC(c2cccc([N+](=O)[O-])c2)N1c1c(F)cccc1F (stereo unspecified)	4	2	-4	20*
CCOc1ccc2c(c1)C(NC(C)=O)C(=O)N2CCN1CCOCC1 (stereo unspecified)	15	x	x	x
COc1cccc(/C=N\N2CCN(c3ccc(C)cc3)CC2)c1O	2	x	x	x
O=C(c1ccco1)N1CCN(C(c2ccccc2Cl)c2nnnn2CC2CCCO2)CC1 (stereo unspecified)	-13	-1	9	19*
CCCc1c(C(=O)N/N=C/c2ccc(OCc3ccccc3)c(OC)c2)nnn1-c1nonc1N	-3	4	4	17*
CC(C)N1CC=C2C(C#N)=C(N)C(C#N)(C#N)[C@H](c3ccoc3)[C@H]2C1	x	49*	64*	6
COc1cc(-n2nc(C)c3c2OC(N)=C(C#N)C3c2ccccc2)c(Cl)c(Br)c1O (stereo unspecified)	48*	26*	21	5
CC(=O)c1cccc(NC(=O)COC(=O)CCC(=O)c2ccc(F)cc2)c1	-16	2	x	x
Cc1ccccc1NC(=O)Cn1nnc(-c2ccncc2)n1	6	x	x	x
CC(NC(=O)CSc1nnc(COc2ccccc2)o1)c1ccccc1 (stereo unspecified)	4	3	-4	2
COc1cccc(OC[C@@H](O)CN2CCC(C(O)(c3ccccc3)c3ccccc3)CC2)c1	4	x	x	x
O=C(CNC(=O)c1ccco1)OC(C(=O)c1ccccc1)c1ccccc1 (stereo unspecified)	-8	0	0	19*
O=C(COc1cccnc1[N+](=O)[O-])c1ccc(Cl)s1	8	-4	35*	-1
SMILES	TDP2 inh	PAD4 FP inh	GSTO1 counter	Fh CTSL1 inh
CCOC(=O)C1CCCN(S(=O)(=O)c2ccc(Br)s2)C1 (stereo unspecified)	0	-4	9	17*
O=c1cc(N2CCN(c3ccnc4cc(Cl)ccc34)CC2)[nH]c(=O)n1C1CCCCC1	0	x	x	x
Cc1ccc(S(=O)(=O)CNC(=S)c2cccc(Cl)c2)cc1	-16	2	38*	11
Nc1ccc(O)c2ccccc12	x	10	62*	-1
COc1ccc(N2CCN(CCNC(=O)CCNS(=O)(=O)c3cccs3)CC2)cc1	-14	2	-1	-2
O=C(OCC#CCSc1nnc(-c2cccc3ccccc23)o1)c1ccncc1	-2	x	x	x
Cc1csc(NC(=O)CSc2ncnc3ccccc23)n1	-12	10	3	2
Oc1c(Cl)cc(Cl)cc1Sc1cc(Cl)cc(Cl)c1O	x	-3	57*	1

Assay outcomes deposited in PubChem by The Scripps Research Institute Molecular Screening Center.
